We go through one compound from ChEMBL document CHEMBL4177752, “Discovery of Novel Schizocommunin Derivatives as Telomeric G-Quadruplex Ligands That Trigger Telomere Dysfunction and the Deoxyribonucleic Acid (DNA) Damage Response” (J Med Chem, 2018).

The source made the active and inactive calls. The rule behind the calls is not given here.

Test [1] can be described thus: Binding affinity to hairpin duplex DNA (unknown origin) at 40 uM by SPR method. An outline of the steps: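 SPR: biotinylated HTG21 or hairpin DNA (200 nM) was folded in 50 mM Tris-HCl pH 7.4 with 100 mM KCl and captured to about 1,000 RU on an NLC chip against a blank reference cell. Ligand at 0.625–40 µM was injected at 25 µL/min (400 s association, 300 s dissociation) at 25 °C. The chip was regenerated with 1 M KCl and blank sensorgrams were subtracted.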

In test [2] the test system is Quadruplex DNA. The test can be described thus: Stabilization of telomeric G-quadruplex DNA in human SiHa cells assessed as levels of metaphase chromosome having at least one telomere end loss at 1 uM after 48 hrs by Tamra-OO-[TTAGGG]3 PNA probe and DAPI staining-based FISH assay relative to control. The class given is cell-based. The procedure, abridged:
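Metaphase spreads from SiHa cells treated 48 h with 1 µM compound or 0.1% DMSO were hybridized with a telomeric PNA probe and counterstained with DAPI. The share of chromosomes with at least one telomere-free end was scored; mean ± SEM, two-tailed unpaired t test.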

The nature of test [3]: Inhibition of telomerase (unknown origin) by TRAP-LIG assay. On the set-up: species or system Homo sapiens.
Test [4] deals with Quadruplex DNA. In words: Stabilization of telomeric G-quadruplex DNA in human U2OS cells assessed as increase in BG4 foci per nucleus at 2 uM after 24 hrs by DAPI staining-based immunofluorescence method. In kind it is cell-based. An outline of the steps: (§1)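 Cells were treated 24 h with 2 µM compound or 0.1% DMSO, then fixed (4% paraformaldehyde), permeabilized (0.5% Triton X-100) and blocked (5% goat serum). Staining used BG4 (80 ng/µL, 37 °C 3 h) with anti-FLAG, and/or γ-H2AX, TRF2 or POT1 antibodies at 4 °C overnight. Alexa 488/555 secondaries and DAPI followed. Foci or co-localized foci per nucleus were counted by confocal microscopy; mean ± SEM, two-tailed unpaired t test.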

For test [5], the system named is SiHa. The test can be described thus: Induction of apoptosis in human SiHa cells at 2 uM after 96 hrs by annexin V-FITC/propidium iodide staining-based flow cytometric method relative to control. In kind it is functional. The procedure, abridged:
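SiHa cells were treated with compound or DMSO for 96 h, washed, resuspended in binding buffer, and stained with Annexin V-FITC and PI for 15 min in the dark. Apoptotic percentage was measured by flow cytometry; mean ± SEM.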

The subject of test [6] is Quadruplex DNA. In words: Stabilization of telomeric G-quadruplex DNA in human SiHa cells assessed as induction of telomere uncapping by measuring formation of micronuclei at 1 uM after 48 hrs by DAPI staining-based laser scanning microscopic method. In kind it is cell-based.
Test [7] relates to SiHa. In words: Induction of telomeric G-quadruplex DNA formation in human SiHa cells assessed as increase in colocalization of BG4/TRF2 foci per nucleus at 2 uM after 24 hrs by DAPI staining-based immunofluorescence method. The class given is cell-based. An outline of the steps: as §1
Test [8] relates to SiHa. The test can be described thus: Antiproliferative activity against human SiHa cells after 48 hrs by MTT assay. The class given is functional, cell-based. The procedure, abridged:
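Cells seeded at 5.0×10^3 per well and exposed to a range of compound concentrations for 48 h. MTT (2.5 mg/mL solution) was then added for 4 h, formazan was dissolved in DMSO, and OD was read at 570 nm. HL-60 was grown in RPMI-1640 with 10% FBS, the other lines in DMEM with 10% FBS, at 37 °C and 5% CO2. Triplicates; IC50 taken from mean OD versus concentration curves.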

In test [9] the test system is SiHa. The test can be described thus: Antitumor activity against human SiHa cells xenografted in BALB/C-nu/nu mouse assessed as tumor growth inhibition at 10 mg/kg, ip administered daily for 3 weeks measured post last dose relative to vehicle-treated control. The class given is functional. The settings on record: 504 h, read-out: TGI. The procedure, abridged:
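SiHa cells (1×10^7 per 100 µL, serum-free DMEM) were injected subcutaneously. Grown tumors were divided into pieces and implanted into BALB/C-nu/nu mice. Caliper volume (1/2 × L × W²) and body weight were recorded daily; tumors were weighed at the end.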

Test [10] concerns SiHa. The test can be described thus: Antiproliferative activity against human SiHa cells after 90 hrs by RTCA method. The class given is functional, cell-based. The procedure, abridged:
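SiHa proliferation was followed by real-time cellular analysis during 90 h of compound treatment at several concentrations.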

The subject of test [11] is Quadruplex DNA. In words: Stabilization of telomeric G-quadruplex DNA in human SiHa cells assessed as decrease in TRF length at 0.5 to 1 uM after 21 days by chemiluminescence detection method. The class given is cell-based. An outline of the steps: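 SiHa cells were kept 21 days with 0.5 or 1 µM compound or 0.1% DMSO, with medium and compound renewed every 3 days. Genomic DNA was cut with HinfI/RsaI, run on 0.8% agarose, blotted to nylon, baked at 120 °C for 20 min, and TRF length detected by chemiluminescence.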

Test [12] relates to Quadruplex DNA. In words: Stabilization of telomeric G-quadruplex DNA in human SiHa cells assessed as increase in phosphorylated CHK1 expression after 48 hrs by Western blot method. The class given is cell-based. An outline of the steps: (§2)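 SiHa cells were treated with compound for 48 h and lysed in RIPA buffer. 20 µg protein was run on 10% SDS-PAGE and transferred to PVDF. Blots were blocked in 3% BSA, probed with primary antibodies (1:1,000, 4 °C 16 h) for p-ATR, p-CHK1 and p-P53, then secondaries (1:2,000, 2 h at room temperature).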

The test system of test [13] is Quadruplex DNA. In words: Stabilization of F21T telomeric G-quadruplex DNA (unknown origin) assessed as change in melting temperature at 1 uM by FRET assay. The class given is nucleic-acid assay. An outline of the steps: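 FRET melting: 0.2 µM F21T or F10T (FAM/TAMRA-labelled), with or without 1.0 µM ligand, in 10 mM Tris-HCl pH 7.4 with 60 mM KCl. Excitation 470 nm, emission 530 nm, read every 1 °C from 37–99 °C at 1 °C/min with a 30 s hold. ΔTm = Tm(DNA+ligand) − Tm(DNA).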

The test system of test [14] is SiHa. The test can be described thus: Cell cycle arrest in human SiHa cells assessed as accumulation at G2/M phase at 1 uM after 12 hrs by propidium iodide staining-based flow cytometric method. In kind it is functional. The procedure, abridged:
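SiHa or U2OS cells (2.0×10^5 per well) were treated with compound or DMSO for 12 h, fixed in ice-cold 70% ethanol overnight, and stained with 50 µg/mL PI plus RNase A for 30 min at room temperature in the dark. 10,000 events were collected by flow cytometry to give the phase distribution.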

The next test concerns U2OS. The test can be described thus: Induction of telomeric G-quadruplex DNA formation in human U2OS cells assessed as increase in co-localization of BG4/TRF2 foci per nucleus at 2 uM after 24 hrs by DAPI staining-based double immunofluorescence method. In kind it is cell-based. An outline of the steps: as §1
Test [15] concerns Quadruplex DNA. In words: Stabilization of telomeric G-quadruplex DNA in human SiHa cells assessed as induction of DNA damage response by measuring co-localization of gamma-H2AX and TRF2 foci per nucleus at 2 uM after 24 hrs by DAPI staining-based double immunofluorescence method. In kind it is cell-based. The procedure, abridged: as §1
Test [16] has as its system SiHa. The test can be described thus: Antiproliferative activity against human SiHa cells assessed as decrease in colony formation at 0.125 to 0.5 uM after 12 days by crystal violet staining-based assay. The class given is functional, cell-based.
The subject of test [17] is Quadruplex DNA. In words: Stabilization of telomeric G-quadruplex DNA in human SiHa cells assessed as increase in phosphorylated p53 expression after 48 hrs by Western blot method. In kind it is cell-based. An outline of the steps: as §2
For test [18], the system named is Quadruplex DNA. In words: Stabilization of telomeric G-quadruplex DNA in human SiHa cells assessed as reduction of POT1/TRF2 co-localized foci per nucleus at 2 uM after 24 hrs by DAPI staining-based double immunofluorescence method. The class given is cell-based. An outline of the steps: as §1

Turning to `CN(C)CCCNc1cc2nc(/C=C3\C(=O)Nc4cc(N5CCN(C)CC5)ccc43)[nH]c(=O)c2cc1F`, the outcome in [1] was inactive. Also, the Activity with Quadruplex DNA [2] is 31%; in the test on SiHa [5] it was 60%; with SiHa [10] it was “Dose-dependent effect”; with Quadruplex DNA [12], “Dose-dependent effect”; in the test with Quadruplex DNA [17] it was “Dose-dependent effect”. The half-maximal inhibitory concentration (IC50) in test [3] amounted to 9.6 µM; in the test with SiHa [8], 2800 nM. In addition, the outcome in the test on Quadruplex DNA [4], with Quadruplex DNA [6], in the test on SiHa [7], in the test with Quadruplex DNA [11], in the test on SiHa [14] and in the test with U2OS was Active. Also, the result with Quadruplex DNA [15], in the test on SiHa [16] and in the test with Quadruplex DNA [18] was Active. Moreover, in the test with SiHa [9], the inhibition in vivo at 10 mg/kg amounted to 29%. For the same compound, the ΔTm in the test with Quadruplex DNA [13] amounted to 23.5 °C.
